Among the data in ChEMBL document CHEMBL1130017, “Rationally designed inhibitors of inosine monophosphate dehydrogenase” (J Med Chem, 1997) are k obs and IC50 values, retold here.

The first experiment has as its target T1, Inosine-5'-monophosphate dehydrogenase 2 (Homo sapiens, UniProt P12268). In words: First order rate constant for inactivation of human Inosine-5'-monophosphate dehydrogenase 2. In outline:
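Human type II IMPDH (2 µM) incubated at 23 °C with 20 µM compound (10-fold excess) in 0.1 M potassium phosphate pH 7.9, 0.5 M KCl, 3 mM EDTA, 10 mM DTT and 100 µg/mL BSA. Aliquots taken over time are assayed with 200 µM IMP and 400 µM NAD (8× Km). k_inact comes from a nonlinear first-order fit of remaining activity versus incubation time.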
Turning to `C=Cc1nc(O)c2ncn(C3O[C@@H](COP(=O)(O)O)[C@H](O)[C@@H]3O)c2n1` (stereo partly drawn), the k obs was 0.0144 s⁻¹. In turn, `O=P(O)(O)OC[C@@H]1OC(n2cnc3c(O)nc(CCl)nc32)[C@@H](O)[C@H]1O` (stereo partly drawn) gave a k obs of 0.0528 s⁻¹. For `O=P(O)(O)OC[C@@H]1OC(n2cnc3c(O)nc(CF)nc32)[C@@H](O)[C@H]1O` (stereo partly drawn), the k obs was found to be 0.0164 s⁻¹.

The target in a further experiment is T1, Inosine-5'-monophosphate dehydrogenase 2. In words: Concentration required for 50% inhibition of human Inosine-5'-monophosphate dehydrogenase 2 using Spectrophotometric assay. The method in brief:
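Human type II IMPDH, 25 nM final, added to start the reaction. Mix holds 50 µM IMP, 100 µM NAD and varying inhibitor in 0.1 M potassium phosphate pH 7.4, 0.1 M KCl, 3 mM EDTA, 1 mM DTT and 100 µg/mL BSA. NADH formation is followed by absorbance at 340 nm in 1 cm cells. Fractional activity relative to the uninhibited rate is taken against inhibitor concentration.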
By IC50 is commonly meant the concentration that gives 50% inhibition. Read a low IC50 as greater potency. As for `O=P(O)(O)OC[C@@H]1OC(n2cnc3c(O)nc(C(F)F)nc32)[C@@H](O)[C@H]1O` (stereo partly drawn), the IC50 is above 1000 µM. `O=P(O)(O)OC[C@@H]1OC(n2cnc3c(O)nc(CCc4ccccc4)nc32)[C@@H](O)[C@H]1O` (stereo partly drawn) displayed an IC50 of 460 µM. In the case of `O=c1[nH]c(CF)nc2c1ncn2C1O[C@@H](COP(=O)(O)O)[C@H](O)[C@@H]1O` (stereo partly drawn), the IC50 came to 1.2 µM. `O=P(O)(O)OC[C@@H]1OC(n2cnc3c(O)nc(C(F)(F)F)nc32)[C@@H](O)[C@H]1O` (stereo partly drawn) displayed an IC50 above 1000 µM. On the same count and under the same terms, with `O=P(O)(O)OC[C@@H]1OC(n2cnc3c(O)nc(C(O)O)nc32)[C@@H](O)[C@H]1O` (stereo partly drawn) the figure was 0.44 µM; with `O=c1[nH]c(CCl)nc2c1ncn2C1O[C@@H](COP(=O)(O)O)[C@H](O)[C@@H]1O` (stereo partly drawn), 1.32 µM; with `C=Cc1nc2c(ncn2C2O[C@@H](COP(=O)(O)O)[C@H](O)[C@@H]2O)c(=O)[nH]1` (stereo partly drawn), 1 µM.

Take `Cc1nc(O)c2ncn(C3O[C@@H](COP(=O)(O)O)[C@H](O)[C@@H]3O)c2n1` (stereo partly drawn): the IC50 was above 1000 µM. On to `O=P(O)(O)OC[C@@H]1OC(n2cnc3c(O)nc(/C=C/c4ccccc4)nc32)[C@@H](O)[C@H]1O` (stereo partly drawn), for which the IC50 came to 37 µM. The molecule `O=c1[nH]c(CO)nc2c1ncn2C1O[C@@H](COP(=O)(O)O)[C@H](O)[C@@H]1O` (stereo partly drawn) showed an IC50 of 132 µM.
